{"data": "Assay results of several laboratories", "ALOX5": "Polyunsaturated fatty acid 5-lipoxygenase (ALOX5, Homo sapiens, UniProt P09917)", "TACR2": "Substance-K receptor (TACR2, Homo sapiens, UniProt P21452)", "HDAC8": "Histone deacetylase 8 (HDAC8, Homo sapiens, UniProt Q9BY41)"}
{"Compound": "O=C(c1ccc(F)cc1)N(Cc1ccccc1)C1CCCCC1", "target": "Mu-type opioid receptor (OPRM1, Homo sapiens, UniProt P35372)", "assay": "ligand displacement", "conditions": "10 µM", "inhibition": "6%"}
{"Compound": "CCc1c(O)c(=S)ccn1CC", "target": "ALOX5", "assay": "enzyme activity, inhibitor, fluorescence", "conditions": "1 mM", "inhibition": "> 70%"}
{"Compound": "O=C1N=C(N2CCCCN2)S/C1=C\\c1ccc(F)cc1O", "target": "TACR2", "assay": "ligand displacement, radioligand", "conditions": "10 µM", "inhibition": "< 10%"}
{"Compound": "COc1cc(Cl)c(C(=O)N[C@@H](CN[C@H]2CC[C@@H](N)CC2)Cc2ccc(C#N)cc2)cc1-c1ccc(CN[C@H](C)c2ccc(C)cc2)o1", "target": "Somatostatin receptor type 4 (SSTR4, Homo sapiens, UniProt P31391)", "assay": "calcium signal, antagonist", "conditions": "10 µM", "inhibition": "12%"}
{"Compound": "N#Cc1cc(Cn2c(N3CCCC3)nc3ccccc32)ccc1F", "target": "5-hydroxytryptamine receptor 1D (HTR1D, Homo sapiens, UniProt P28221)", "assay": "cell-free assay", "conditions": "10 µM", "inhibition": "-36.9%"}
{"Compound": "Cc1occc(=S)c1O", "target": "ALOX5", "assay": "enzyme activity, inhibitor, fluorescence", "conditions": "1 mM", "inhibition": "> 70%"}
{"Compound": "CC1(C)CC[C@]2(C)CC[C@]3(C)[C@H]4CC=C5[C@@H](CC[C@H](O)C5(C)C)[C@]4(C)CC[C@@]3(C)[C@@H]2C1", "target": "HDAC8", "assay": "enzyme activity, inhibitor", "conditions": "10 µM", "inhibition": "44.8%"}
{"Compound": "COc1ccc(CCCn2ncc3c2nc(N)n2nc(-c4ccco4)nc32)cc1", "target": "Adenosine receptor A3 (Mus musculus, UniProt Q61618)", "assay": "ligand displacement, radioligand", "conditions": "10 µM, cell membranes", "inhibition": "6%"}
{"Compound": "O=c1occcc1O", "target": "ALOX5", "assay": "enzyme activity, inhibitor, fluorescence", "conditions": "1 mM", "inhibition": "> 70%"}
{"Compound": "CC(=O)OC1c2c(ccc3ccc(=O)oc23)OC(C)(C)C1OC(=O)C(C)(O)C(C)O (stereo not drawn)", "target": "HDAC8", "assay": "enzyme activity, inhibitor", "conditions": "10 µM", "inhibition": "41.2%"}
{"Compound": "CCN1CCN(Cc2ccc(NC(=O)c3ccc(C)c(Oc4ccnc5[nH]ccc45)c3)cc2C(F)(F)F)CC1", "target": "Mitogen-activated protein kinase kinase kinase 4 (MAP3K4, Homo sapiens, UniProt Q9Y6R4)", "assay": "target engagement in cells, inhibitor, chemoproteomics", "test system": "A-375", "conditions": "50 nM", "inhibition": "-20.3%"}
{"Compound": "COC(=O)[C@]1(O)C[C@@H](O)[C@@H](O)[C@H](OC(=O)/C=C/c2ccc(O)c(O)c2)C1", "target": "HDAC8", "assay": "enzyme activity, inhibitor", "conditions": "10 µM", "inhibition": "60.5%"}
{"Compound": "CN(C)C1CCN(CC#Cc2nn(C3CCCC3)c3nc(NCc4ccccc4)ncc23)C1 (stereo not drawn)", "target": "G protein-coupled receptor kinase 4 (GRK4, Homo sapiens, UniProt P32298)", "assay": "enzyme activity, inhibitor, FRET", "conditions": "0.1 µM", "inhibition": "7%"}
{"Compound": "Oc1cccc(Nc2nc(-c3ccc(F)cc3F)cs2)c1", "target": "TACR2", "assay": "cell-free assay", "conditions": "10 µM", "inhibition": "31.5%"}
{"Compound": "O=C(/C=C/c1ccc(O)c(O)c1)O[C@@H]1C[C@](O)(C(=O)O)C[C@@H](O)[C@H]1O", "target": "HDAC8", "assay": "enzyme activity, inhibitor", "conditions": "10 µM", "inhibition": "58.2%"}
